Laboratory results from ChEMBL document CHEMBL2311272, “Design of a new fluorescent probe: pyrrole/imidazole hairpin polyamides with pyrene conjugation at their γ-turn” (Bioorg Med Chem, 2013).

Columns and labels:
[1] = Binding affinity to 5'-biotin-labeled GCTAGTC-CAGGCTTTTGCCTGGACTAGC-3' DNA (unknown origin) by surface plasmon resonance assay
In short: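 Biacore SPR at 25 °C. Biotinylated hairpin DNA is captured on a streptavidin SA chip. Polyamides are diluted from 4 mM DMSO stocks into HBS-EP (10 mM HEPES […], 0.15 M NaCl, 3 mM EDTA, 0.005% P20) with 0.1% DMSO, which is also the running buffer. Samples are injected at 5 μL/min over 6.25 nM–4 μM. Regeneration uses running buffer or 10 mM glycine-HCl, pH 1.5. KD is obtained by model fitting.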

[2] = Binding affinity to 5'-CGTATGGACTCGG-3' DNA (unknown origin) assessed as increase in fluorescence intensity at 200 nM by florescence assay relative to control
In short: (§1)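 Steady-state fluorescence of 200 nM pyrene conjugates mixed with target oligonucleotide duplex in 5 mM Na phosphate buffer, pH 7.0, 1% v/v DMF. Excitation at 345 nm, emission read at 386 nm. Measured at room temperature without oxygen removal. Intensity is compared with that of the conjugate alone.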

[3] = Binding affinity to 5'-CCGAGTCCATACG-3' DNA (unknown origin) assessed as increase in fluorescence intensity at 200 nM by florescence assay relative to control; in short: as §1

Kd [1] | fold change (FC) [2] | fold change (FC) [3] | SMILES
1740 nM | 7 | 7 | CC(=O)Nc1cn(C)c(C(=O)Nc2cn(C)c(C(=O)Nc3cc(C(=O)Nc4cc(C(=O)NCC[C@@H](NC(=O)CCCc5ccc6ccc7cccc8ccc5c6c78)C(=O)Nc5cn(C)c(C(=O)Nc6cc(C(=O)Nc7cc(C(=O)Nc8cc(C(=O)NCCC(=O)NCCCN(C)C)n(C)c8)n(C)c7)n(C)c6)n5)n(C)c4)n(C)c3)n2)n1
> 10000 nM | 3 | 3 | CN(C)CCCNC(=O)CCNC(=O)c1cc(NC(=O)c2cc(NC(=O)c3cc(NC(=O)c4nc(NC(=O)CCCNC(=O)c5cc(NC(=O)c6cc(NC(=O)c7nc(NC(=O)c8nc(NC(=O)CCNC(=O)CCNC(=O)CCCc9ccc%10ccc%11cccc%12ccc9c%10c%11%12)cn8C)cn7C)cn6C)cn5C)cn4C)cn3C)cn2C)cn1C
17.3 nM | 4 | 4 | CC(=O)Nc1cn(C)c(C(=O)Nc2cn(C)c(C(=O)Nc3cc(C(=O)Nc4cc(C(=O)NCC[C@@H](NC(=O)CCNC(=O)CCCc5ccc6ccc7cccc8ccc5c6c78)C(=O)Nc5cn(C)c(C(=O)Nc6cc(C(=O)Nc7cc(C(=O)Nc8cc(C(=O)NCCC(=O)NCCCN(C)C)n(C)c8)n(C)c7)n(C)c6)n5)n(C)c4)n(C)c3)n2)n1
> 10000 nM | 3 | 3 | CN(C)CCCNC(=O)CCNC(=O)c1cc(NC(=O)c2cc(NC(=O)c3cc(NC(=O)c4nc(NC(=O)CCCNC(=O)c5cc(NC(=O)c6cc(NC(=O)c7nc(NC(=O)c8nc(NC(=O)CCNC(=O)CCCc9ccc%10ccc%11cccc%12ccc9c%10c%11%12)cn8C)cn7C)cn6C)cn5C)cn4C)cn3C)cn2C)cn1C
